The test system of data set [1] is Rattus norvegicus. Nature of the data set: Conditioned avoidance response activity was determined by the ability to block the conditioned avoidance of a foot shock at 5 mg/kg(ip). The data set is classed as functional. A digest of the protocol: (§1)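 Male Fischer 344 rats (300–500 g) trained on a discrete-trial single-lever task, pressing the lever to avoid an impending shock; block of responding read at time of peak effect. Escape loss = percent of animals failing to escape the shock; >20% escape loss with CAR inhibition taken as potential for sedation.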

The subject of data set [2] is Rattus norvegicus. Briefly: Conditioned avoidance response activity was determined by the ability to block the conditioned avoidance of a foot shock at 15 mg/kg(ip). Type of data set: functional. The procedure, abridged: as §1
For data set [3], the system named is Rattus norvegicus. Briefly: Percentage of animals failing to escape the shock was measured and affords a rough index for nonspecific sedation at 5 mg/kg(ip)(>20% esc loss = potential for sedation). The data set is classed as functional. A digest of the protocol: as §1
Data set [4] can be described thus: Stability half-life at pH-2. The data set is classed as physicochemical. The procedure, abridged: (§2)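 Half-life measured in solution at pH 2, about 3 × 10⁻³ M compound in citric acid–phosphate buffer at 22 °C.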
Data set [5] deals with Rattus norvegicus. Briefly: Percentage of animals failing to escape shock was measured, affording a rough index for nonspecific sedation at 5 mg/kg(ip).
Data set [6] can be described thus: Stability half-life at pH-2; stable. Type of data set: physicochemical. A digest of the protocol: as §2
The target of data set [7] is T1, 5-hydroxytryptamine receptor 1A (Rattus norvegicus, UniProt P19327).
T1 sequence (P19327 whole entry): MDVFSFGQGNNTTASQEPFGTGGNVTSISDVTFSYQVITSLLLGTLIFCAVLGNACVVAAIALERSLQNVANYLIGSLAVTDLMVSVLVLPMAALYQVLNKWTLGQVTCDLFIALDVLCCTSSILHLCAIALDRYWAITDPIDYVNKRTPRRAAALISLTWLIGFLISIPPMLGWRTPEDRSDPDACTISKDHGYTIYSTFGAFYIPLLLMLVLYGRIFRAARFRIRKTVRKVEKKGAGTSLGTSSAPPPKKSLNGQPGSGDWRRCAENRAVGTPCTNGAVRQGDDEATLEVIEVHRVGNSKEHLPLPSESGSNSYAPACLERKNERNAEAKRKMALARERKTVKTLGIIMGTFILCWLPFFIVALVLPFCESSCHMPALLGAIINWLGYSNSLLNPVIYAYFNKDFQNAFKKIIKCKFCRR
Nature of the data set: Binding affinity was determined against 5-hydroxytryptamine 1A receptor using […].

In data set [8] the test system is Rattus norvegicus. Briefly: Conditioned avoidance response activity was determined by the ability to block the conditioned avoidance of a foot shock (ip). The data set is classed as functional. A digest of the protocol:
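Male Fischer 344 rats (300–500 g) were trained on a single-lever discrete-trial task in which a lever press avoids an impending shock. Block of avoidance was scored at the time of peak effect. […] The percentage of rats failing to escape the shock (escape loss) was also recorded.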

In general, inhibition in vivo refers to the drop in the measured response relative to a control, in per cent. Higher therefore signals strong suppression. For orientation: half-life means how long it takes for the measured level to halve. High values mean slow loss, low ones fast loss. Turning to `CC(C)Oc1ccccc1N1CCN(Cc2ccc(CN3CCCCC3=O)n2C)CC1` [RWJ-25730], in the data set with Rattus norvegicus [1], testing at 5 mg/kg gave an inhibition in vivo of 87%. In the data set with Rattus norvegicus [2], 15 mg/kg produced 98% inhibition in vivo. The molecule also came in with an Esc loss in the data set with Rattus norvegicus [3] of 8%. The half-life in data set [4] worked out at 1.37 h.

As usually defined, the Ki is the equilibrium dissociation constant of an inhibitor or competing ligand from its target. In turn, `CC(C)Oc1ccccc1N1CCN(CCc2ccc(C(=O)C(=O)N3CCCCCC3)n2C)CC1.O=C(O)CCC(=O)O` had an Esc loss in the data set on Rattus norvegicus [5] of 0%. The same molecule returned an inhibition in vivo at 5 mg/kg in the data set with Rattus norvegicus [1] of 1%. In addition, the T1/2 result in data set [6] is listed as “Stable”. The same molecule showed an inhibition constant (Ki) in data set [7] of 12 nM.

Take `CC(C)Oc1ccccc1N1CCN(Cc2ccc(CN3CCCCCC3=O)o2)CC1.O=C(O)CCC(=O)O`: the Esc loss in the data set on Rattus norvegicus [5] turned out to be 1%. This molecule also showed a Ki in data set [7] of 51 nM. In the data set on Rattus norvegicus [2], this molecule displayed an inhibition in vivo at 15 mg/kg of 83%. The half-life in data set [4] was determined as 10.5 h.

For orientation: ED50 means the dose at which the effect has come halfway, by size or by number of responders. Take `O=C1CC2(CCCC2)CC(=O)N1CCCCN1CCN(c2ncccn2)CC1` [BUSPIRONE]: the 50% effect level with Rattus norvegicus [8] (ED50) was put at a dose of 4.5 mg/kg.

For `COc1ccccc1N1CCN(CCc2ccc(CN3CCCCC3=O)n2C)CC1.O=C(O)CCC(=O)O`, the Esc loss with Rattus norvegicus [5] amounted to 4%. Moreover, the inhibition in vivo at 5 mg/kg in the data set on Rattus norvegicus [1] turned out to be 23%. Further, in data set [6], the T1/2 result is “Stable”. This molecule showed a Ki in data set [7] of 1.4 nM.

For the molecule `CC(C)Oc1ccccc1N1CCN(CCc2ccc(C(=O)C(=O)N3CCCCC3)n2C)CC1.O=C(O)CCC(=O)O`, the Esc loss with Rattus norvegicus [5] is 1%. Moreover, the inhibition in vivo at 5 mg/kg in the data set on Rattus norvegicus [1] was 16%. For the same molecule, the T1/2 entry in data set [6] is recorded as “Stable”. The Ki in data set [7] is 2.3 nM.

Take `CC(C)Oc1ccccc1N1CCN(CCc2ccc(CN3CCCCC3=O)n2C)CC1.O=C(O)CCC(=O)O`: in the data set with Rattus norvegicus [5], the Esc loss was determined as 19%. For the same molecule, the inhibition in vivo at 5 mg/kg in the data set with Rattus norvegicus [1] is 82%. The T1/2 result in data set [6] is listed as “Stable”. In data set [7], this molecule registered a Ki of 1.5 nM.

For the molecule `COc1ccccc1N1CCN(Cc2ccc(CN3CCCCCCC3=O)o2)CC1.O=C(O)CCC(=O)O`, in the data set on Rattus norvegicus [5], the Esc loss was 19%. In addition, the T1/2 entry in data set [6] is on record as “Stable”. For the same molecule, the Ki in data set [7] stood at 32 nM. In addition, at 15 mg/kg the inhibition in vivo in the data set with Rattus norvegicus [2] was 99%.

As to `CNC(=O)c1ccc(CN2CCN(c3ccccc3OC)CC2)n1C.O=C(O)CCC(=O)O`, the Esc loss in the data set with Rattus norvegicus [5] is given as 0%. In the data set on Rattus norvegicus [1], this molecule had an inhibition in vivo at 5 mg/kg of 22%. Also, the T1/2 result in data set [6] is “Stable”. The molecule also gave an inhibition constant Ki in data set [7] of 248 nM.

`COc1ccccc1N1CCN(Cc2ccc(CN3C(=O)c4ccccc4C3=O)o2)CC1` showed an Esc loss with Rattus norvegicus [5] of 0%. This molecule also had a Ki in data set [7] of 1.9 nM. The inhibition in vivo at 15 mg/kg with Rattus norvegicus [2] turned out to be 3%.

`CC(C)Oc1ccccc1N1CCN(Cc2ccc(CN(C)S(=O)(=O)C(C)C)n2C)CC1.O=C(O)CCC(=O)O` showed an Esc loss in the data set with Rattus norvegicus [5] of 0%. Besides, in data set [7], the affinity, expressed as Ki, was 5.7 nM. In the data set with Rattus norvegicus [2], this molecule came in with an inhibition in vivo at 15 mg/kg of 0%.

Regarding `CC(C)Oc1ccccc1N1CCN(Cc2ccc(CN3CCCCCCC3=O)o2)CC1.O=C(O)CCC(=O)O`, the Esc loss with Rattus norvegicus [5] is 1%. Further, the T1/2 entry in data set [6] was “Stable”. The molecule also yielded a Ki in data set [7] of 29 nM. For the same molecule, in the data set with Rattus norvegicus [2], at 15 mg/kg the inhibition in vivo was 76%.

Take `CC(C)Oc1ccccc1N1CCN(Cc2ccc(CN3CCCCC3=O)o2)CC1.O=C(O)CCC(=O)O`: in the data set with Rattus norvegicus [5], the Esc loss came out at 0%. The molecule also came in with an inhibition in vivo at 5 mg/kg with Rattus norvegicus [1] of 46%. Besides, the T1/2 result in data set [6] is given as “Stable”. The molecule also came in with a Ki in data set [7] of 21 nM.

For the origin of these results see ChEMBL document CHEMBL1128321, “Piperazinylalkyl heterocycles as potential antipsychotic agents” (J Med Chem, 1995).
